Source: ChEMBL document CHEMBL2346643, “Semisynthetic studies identify mitochondria poisons from botanical dietary supplements--geranyloxycoumarins from Aegle marmelos” (Bioorg Med Chem, 2013)
Active and inactive are the calls of the source. The rule behind the calls is not given here.

Experiments:
[1] = test system: T47D; experiment: Inhibition of mitochondrial ETC complex 1 in human T47D cells assessed as inhibition of oxygen consumption at 30 uM after 5 to 10 mins by Clarke-type electrode analysis; format: cell-based
Method in brief: (§1)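 For acute exposure, intact T47D cells received compound at 3, 10 or 30 μM for 5–10 min. Oxygen consumption was then measured with a Clarke-type electrode, with rotenone at 1–100 nM as control. Results are % inhibition of the untreated rate, averaged over two independent experiments with deviation from the average.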

[2] = test system: T47D; experiment: Antiproliferative activity against human T47D cells at 1 to 10 uM after 48 hrs by SRB assay; format: functional, cell-based
Method in brief: (§2)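 T47D or MDA-MB-231 breast tumor cells were exposed to 1, 3, 10 and 30 μM for 48 h or 144 h (6 d). For the 6 d exposure, medium was replaced after 3 days with fresh medium containing compound. Stocks were 4 mM in 2-propanol, with final solvent below 0.75%. Viability was measured by sulforhodamine B and expressed as % inhibition of the untreated control: [1−(OD treated/OD control)]×100.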

[3] = molecular target: T1, Mitochondrial complex I (NADH dehydrogenase) (Homo sapiens) (UniProt P03923+O95299+O00217+P03901+P56556+P03886+O95139+O00483+Q86Y39+P17568+P03891+O75306+P03915+P51970+O43674+P03905+P03897+O14561+O15239+O43181+O43676+O43677+O43678+O43920+O75251+O75380+O75438+O75489+O95167+O95168+O95169+O95178+O95182+O95298+O96000+P19404+P28331+P49821+P56181+Q16718+Q16795+Q8N183+Q9BU61+Q9NRX3+Q9NX14+Q9P032+Q9P0J0+Q9UI09+Q9Y375+Q9Y6M9); experiment: Inhibition of mitochondrial ETC complex 1 in human T47D cells assessed as inhibition of 1% O2-induced HIF1 activation at 30 uM incubated for 30 mins prior to 1% O2-challenge measured after 16 hrs by luciferase reporter assay; format: cell-based
Method in brief: (§3)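 pHRE-luc reporter transfected T47D cells were exposed for 16 h to hypoxia (1% O2) or to chemical hypoxia (10 μM 1,10-phenanthroline) in the presence of compound. The highest concentration tested was 30 μM. Luciferase signal was expressed as % inhibition of the induced control. IC50 and 95% CI came from one representative concentration-response experiment run in triplicate. Cycloheximide at 10 μM served as control.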

[4] = test system: T47D; experiment: Inhibition of mitochondrial ETC complex 1 in human T47D cells assessed as inhibition of oxygen consumption at 10 uM after 2 hrs by Clarke-type electrode analysis; format: cell-based
Method in brief: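 T47D cells were pretreated with 10 μM compound, or 0.01 μM rotenone, for 2 h. Cells were then detached and washed, and the oxygen consumption rate was measured with a Clarke-type electrode. Results are % inhibition relative to untreated controls.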

[5] = test system: MDA-MB-231; experiment: Antiproliferative activity against human MDA-MB-231 cells at 1 to 10 uM after 48 hrs by SRB assay; format: functional, cell-based; method in brief: as §2
[6] = test system: T47D; experiment: Inhibition of mitochondrial ETC complex 1 in human T47D cells assessed as inhibition of oxygen consumption at 10 uM after 10 mins by Clarke-type electrode analysis; format: cell-based; method in brief: as §1
[7] = molecular target: T1, Mitochondrial complex I (NADH dehydrogenase) (Homo sapiens); experiment: Inhibition of mitochondrial ETC complex 1 in human T47D cells assessed as inhibition of 1,10-phenanthroline-induced HIF1 activation at 30 uM incubated for 30 mins prior to 1,10-phenanthroline-challenge measured after 16 hrs by luciferase reporter assay; format: cell-based; method in brief: as §3
[8] = molecular target: Mitochondrial complex I (NADH dehydrogenase); experiment: Inhibition of mitochondrial ETC complex 1 in human T47D cells assessed as inhibition of 1% O2-induced HIF1 activation incubated for 30 mins prior to 1% O2-challenge measured after 16 hrs by luciferase reporter assay; format: cell-based; method in brief: as §3
[9] = molecular target: Mitochondrial complex I (NADH dehydrogenase); experiment: Inhibition of mitochondrial ETC complex 1 in human T47D cells assessed as inhibition of 1,10-phenanthroline-induced HIF1 activation incubated for 30 mins prior to 1,10-phenanthroline-challenge measured after 16 hrs by luciferase reporter assay; format: cell-based; method in brief: as §3

With `CCCCCC/C=C\CCCCCCCCCC(=O)O[C@H](CC/C(C)=C/COc1ccc2ccc(=O)oc2c1)C(C)(C)O` [R-(+)-MARMIN-6'-CIS-VACCENOATE] the inhibition [1] was 20%, the Activity [2] was “Active” and the inhibition [3] was 20%. For the same compound, the inhibition [4] was -6%, the Activity [5] was “Active” and the inhibition [6] was 5%. For the same compound, the inhibition [7] was 20%, the IC50 [8] was > 30 µM and the IC50 [9] was > 30 µM.
